Data: ChEMBL document CHEMBL4699666, “Cyclic Peptidyl Inhibitors against CAL/CFTR Interaction for Treatment of Cystic Fibrosis” (J Med Chem, 2020)
Values belong to the compound of their own block, whether it stands above or below them. Calls of active or inactive are those of the source. The calls are words filed in the database; no cut-off is given here. Positions of bridges follow the written chain, without caps; N, C: chain ends. Non-standard residues stand in square brackets, D forms with d. Residues, ends and D or L forms follow the SMILES beside them. 2Nal = N[C@@H](Cc1ccc2ccccc2c1)C(=O)O; Bta = N[C@@H](Cc1csc2ccccc12)C(=O)O; Pen = CC(C)(S)[C@H](N)C(=O)O; Tle = CC(C)(C)[C@H](N)C(=O)O; Pip = O=C(O)[C@@H]1CCCCN1

Experiments:
[1] = Drug metabolism in human HCT-116 cells assessed as formation of (2S)-2-[[(2S)-2-[[(2S,3R)-2-[[(2R)-2-[[(2S)-1-[(2S)-2-[[(2S)-2-[[(2S)-2-[[(2S)-2-[[(2R)-2-[[(2R)-2-acetamido-3-sulfanyl-propanoyl]amino]-5-guanidino-pentanoyl]amino]-5-guanidino-pentanoyl]amino]-5-guanidino-pentanoyl]amino]-3-(2-naphthyl)propanoyl]amino]-3-(benzothiophen-3-yl)propanoyl]piperidine-2-carbonyl]amino]-3-methyl-3-sulfanyl-butanoyl]amino]-3-hydroxy-butanoyl]amino]-5-guanidino-pentanoyl]amino]-3,3-dimethyl-butanoic acid at 5 uM incubated for 4 to 24 hrs by MALDI-TOF-TOF mass spectrometry; assay type: ADME, cell-based; conditions: hct-116, 5 µM, time 4-24 hrs
Method in brief: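 HCT116 spheroids (7,000 cells seeded on agarose, grown 12 days) were exposed to 5 μM cyclic peptide for 4 or 24 h. They were washed, gelatin-embedded and cut into 16 μm sections. Positive-ion MALDI-TOF-TOF imaging (m/z 360–1400) gave heatmaps, scaled to the most intense signal, for intact peptide and about 20 possible proteolytic fragments.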

NCI-H358 = experiment: Toxicity in human NCI-H358 cells assessed as reduction in cell viability up to 50 uM incubated for 72 hrs by MTT assay; assay type: cell-based; conditions: nci-h358, 72 h
Method in brief: (§1)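 CFBE41o-, HCT116 or H358 cells were seeded at 5 × 10^3 per well and the next day exposed for 72 h at 37 °C to serial dilutions of peptide in DPBS at constant 0.5% DMSO. MTT was added for 4 h, formazan was solubilized with SDS-HCl overnight and absorbance read at 565 nm. Viability was expressed relative to 0.5% DMSO controls (100%); n = 3.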

Epithelial cell [2] = experiment: Inhibition of CAL and CFTR F508del mutant interaction in human CF-HBE cells isolated from patient with F508del mutation assessed as increase in short-circuit current incubated for 24 hrs in presence of 5 uM VX-661 by relative to VX-661 alone; assay type: cell-based
Method in brief: (§2)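 Primary bronchial epithelia from F508del/F508del donors (three donors) were grown at air/liquid interface and given corrector (5 μM VX-661) or none. After 24 h, peptide or DMSO was applied apically in Hank's solution for 1 h, then removed, and cells were kept a further 24 h. Ussing chambers used Ringer's with a low-chloride apical side. Isc changes were read after forskolin (10 μM) activation and Inh-172 inhibition; n = 5 filters.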

[3] = Toxicity in human CFBE41o- cells assessed as reduction in cell viability up to 50 uM incubated for 72 hrs by MTT assay; assay type: cell-based; method in brief: as §1
HCT-116 = experiment: Toxicity in human HCT-116 cells assessed as reduction in cell viability up to 50 uM incubated for 72 hrs by MTT assay; assay type: cell-based; conditions: hct-116, 72 h; method in brief: as §1
Epithelial cell [4] = experiment: Inhibition of CAL and CFTR F508del mutant interaction in human CF-HBE cells isolated from patient with F508del mutation assessed as increase in short-circuit current at 100 nM incubated for 24 hrs in presence of 5 uM VX-809 by relative to VX-809 alone; assay type: cell-based; conditions: time 2.0 hrs, in the assay text read “incubated for 2 hrs” for “incubated for 24 hrs”
Method in brief: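 Primary F508del-homozygous bronchial epithelia from one donor, grown at air/liquid interface, were treated with 5 μM VX-809 for 48 h, then with 100 nM peptide for 2 h. Short-circuit current was measured in an Ussing chamber and scaled to VX-809 alone (100%). Results are 2–3 replicates per condition.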

[5] = molecular target: T1, Na(+)/H(+) exchange regulatory cofactor NHE-RF1 (Homo sapiens, UniProt O14745); experiment: Binding affinity to NHERF1 PDZ1 domain (unknown origin) expressed in Escherichia coli BL21 incubated for 1 hr by fluorescence polarization based competition assay
T1 sequence (O14745 whole entry): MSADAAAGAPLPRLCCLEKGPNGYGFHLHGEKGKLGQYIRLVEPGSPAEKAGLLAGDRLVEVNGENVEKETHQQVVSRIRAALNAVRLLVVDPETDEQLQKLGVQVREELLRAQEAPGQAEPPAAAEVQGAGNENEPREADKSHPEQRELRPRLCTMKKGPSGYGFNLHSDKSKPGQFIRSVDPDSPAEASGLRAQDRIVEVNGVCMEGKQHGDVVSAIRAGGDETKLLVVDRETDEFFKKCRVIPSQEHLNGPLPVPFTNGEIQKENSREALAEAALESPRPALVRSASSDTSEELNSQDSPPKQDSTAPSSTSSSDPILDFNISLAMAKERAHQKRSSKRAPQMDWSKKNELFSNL
Method in brief: (§3)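 CAL, NHERF1 and NHERF2 PDZ domains carried a C-terminal His6 tag, were expressed in E. coli BL21 (0.1 mM IPTG, 16 h at 18 °C) and purified on Ni-NTA. For direct binding, 50 nM fluorescein-labelled peptide was titrated with PDZ protein (0–2.5 μM CAL; 0–25 μM NHERF1/2) in PBS pH 7.4 with 0.01% Triton X-100 and 2 mM TCEP for 1 h at room temperature. Fluorescence polarization gave KD; n = 3.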

[6] = molecular target: T2, Na(+)/H(+) exchange regulatory cofactor NHE-RF2 (Homo sapiens, UniProt Q15599); experiment: Binding affinity to NHERF2 PDZ1 domain (unknown origin) expressed in Escherichia coli BL21 incubated for 1 hr by fluorescence polarization based competition assay; method in brief: as §3
Homo sapiens [7] = species: Homo sapiens; experiment: Selectivity index, ratio of Kd for binding affinity to NHERF1 PDZ1 domain (unknown origin) expressed in Escherichia coli BL21 to Kd for binding affinity to C-terminal His6 tagged CAL PDZ domain (unknown origin) expressed in Escherichia coli BL21; method in brief: as §3
[8] = molecular target: T2, Na(+)/H(+) exchange regulatory cofactor NHE-RF2; experiment: Binding affinity to NHERF2 PDZ2 domain (unknown origin) expressed in Escherichia coli BL21 incubated for 1 hr by fluorescence polarization based competition assay
Homo sapiens [9] = species: Homo sapiens; experiment: Selectivity index, ratio of Kd for binding affinity to NHERF2 PDZ1 domain (unknown origin) expressed in Escherichia coli BL21 to Kd for binding affinity to C-terminal His6 tagged CAL PDZ domain (unknown origin) expressed in Escherichia coli BL21; method in brief: as §3
[10] = molecular target: T3, Golgi-associated PDZ and coiled-coil motif-containing protein (Homo sapiens, UniProt Q9HD26); experiment: Binding affinity to C-terminal His6 tagged CAL PDZ domain (unknown origin) expressed in Escherichia coli BL21 incubated for 1 hr by fluorescence polarization assay
[11] = Half life in 25% human serum at 100 uM incubated for 24 hrs at 37 degC by HPLC analysis; assay type: ADME, cell-free
Method in brief: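 Human serum diluted 1:4 in DPBS was pre-warmed to 37 °C, and peptide (100 μM final) was incubated in it at 37 °C. At each time point, aliquots were deproteinized with 15% TCA in MeOH plus MeCN for 24 h at 4 °C and centrifuged. Supernatants were analysed by reversed-phase HPLC, reading at 214 nm, for intact peptide remaining.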

[12] = Drug uptake in human HeLa cells at 5 uM incubated for 2 hrs by flow cytometry relative to CPP9; assay type: ADME, cell-based
Method in brief: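 Naphthofluorescein-labelled cyclic peptides (5 μM final, 0.5% DMSO, in DMEM with 10% FBS) were applied to HeLa cells, seeded the day before at 15 × 10^4 per well, for 2 h at 37 °C. Cells were washed with cold DPBS, trypsinized and analysed by flow cytometry. Mean fluorescence was expressed as % of CPP9; n = 3.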

[13] = molecular target: T3, Golgi-associated PDZ and coiled-coil motif-containing protein; experiment: Binding affinity to C-terminal His6 tagged CAL PDZ domain (unknown origin) expressed in Escherichia coli BL21 incubated for 1 hr using FAM-22 probe by fluorescence polarization based competition assay
[14] = Drug uptake in human HeLa cells assessed as absolute cytosolic entry efficiency at 5 uM incubated for 2 hrs by flow cytometry; assay type: ADME, subcellular, Cytoplasm
[15] = tested on: Cystic fibrosis transmembrane conductance regulator (Homo sapiens), P13569 [F508del]; experiment: Corrector activity at CFTR F508del mutant in human CF-HBE cells isolated from patient with F508del mutation assessed as increase in short-circuit current at 5 uM incubated for 24 hrs; assay type: cell-based; conditions: Epithelial cell, filed as activator; method in brief: as §2
Cystic fibrosis transmembrane conductance regulator (Homo sapiens), P13569 [F508del], sequence (P13569 as listed by the source): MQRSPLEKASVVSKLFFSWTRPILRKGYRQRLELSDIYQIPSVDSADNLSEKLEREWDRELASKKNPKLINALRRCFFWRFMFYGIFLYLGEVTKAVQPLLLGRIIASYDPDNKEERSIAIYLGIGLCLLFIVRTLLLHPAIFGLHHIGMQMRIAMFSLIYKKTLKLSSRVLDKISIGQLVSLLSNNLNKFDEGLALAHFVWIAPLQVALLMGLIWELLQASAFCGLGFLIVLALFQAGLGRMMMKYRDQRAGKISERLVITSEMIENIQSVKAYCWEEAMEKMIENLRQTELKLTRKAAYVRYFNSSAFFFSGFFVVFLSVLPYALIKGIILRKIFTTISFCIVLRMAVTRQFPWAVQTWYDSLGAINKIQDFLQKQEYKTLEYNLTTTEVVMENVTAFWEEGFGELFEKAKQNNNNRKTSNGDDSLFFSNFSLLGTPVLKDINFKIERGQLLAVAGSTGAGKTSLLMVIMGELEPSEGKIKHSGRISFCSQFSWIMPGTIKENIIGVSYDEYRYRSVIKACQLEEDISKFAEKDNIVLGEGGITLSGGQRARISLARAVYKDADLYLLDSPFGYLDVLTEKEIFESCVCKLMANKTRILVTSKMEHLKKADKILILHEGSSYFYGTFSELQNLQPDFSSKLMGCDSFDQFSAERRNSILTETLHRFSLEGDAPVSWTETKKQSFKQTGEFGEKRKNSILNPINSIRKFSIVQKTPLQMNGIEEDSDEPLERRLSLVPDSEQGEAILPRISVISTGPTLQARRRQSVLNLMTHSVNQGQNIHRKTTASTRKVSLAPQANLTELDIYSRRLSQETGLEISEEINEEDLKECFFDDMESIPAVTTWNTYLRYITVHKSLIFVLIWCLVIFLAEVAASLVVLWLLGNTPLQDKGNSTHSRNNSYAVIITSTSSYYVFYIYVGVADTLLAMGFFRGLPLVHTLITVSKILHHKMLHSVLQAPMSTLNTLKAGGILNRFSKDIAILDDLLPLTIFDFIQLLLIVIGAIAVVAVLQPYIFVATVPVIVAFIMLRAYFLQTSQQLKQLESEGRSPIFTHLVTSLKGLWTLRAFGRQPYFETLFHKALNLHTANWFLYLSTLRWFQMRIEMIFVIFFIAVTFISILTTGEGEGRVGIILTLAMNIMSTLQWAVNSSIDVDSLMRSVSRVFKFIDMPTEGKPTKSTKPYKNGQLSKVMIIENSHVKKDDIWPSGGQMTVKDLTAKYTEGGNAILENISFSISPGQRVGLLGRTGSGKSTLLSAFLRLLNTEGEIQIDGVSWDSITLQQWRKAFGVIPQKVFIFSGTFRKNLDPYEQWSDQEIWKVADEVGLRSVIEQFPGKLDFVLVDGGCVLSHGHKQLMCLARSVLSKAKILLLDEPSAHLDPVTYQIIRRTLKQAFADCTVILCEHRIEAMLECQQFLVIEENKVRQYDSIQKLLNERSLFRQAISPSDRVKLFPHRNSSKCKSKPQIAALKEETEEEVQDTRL

T2 sequence (Q15599 whole entry, the tested form may be a part): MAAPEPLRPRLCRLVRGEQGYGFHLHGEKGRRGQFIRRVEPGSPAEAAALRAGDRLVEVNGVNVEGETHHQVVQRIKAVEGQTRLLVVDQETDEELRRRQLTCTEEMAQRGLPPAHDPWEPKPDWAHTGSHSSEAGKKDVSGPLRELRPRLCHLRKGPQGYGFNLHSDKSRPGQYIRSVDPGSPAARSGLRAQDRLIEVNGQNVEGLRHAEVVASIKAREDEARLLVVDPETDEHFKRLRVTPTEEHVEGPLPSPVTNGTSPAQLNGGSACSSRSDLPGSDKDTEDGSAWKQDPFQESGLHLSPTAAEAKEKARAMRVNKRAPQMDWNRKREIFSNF

Structure (SMILES): CC(=O)N[C@H]1CSSC(C)(C)[C@@H](C(=O)N[C@H](C(=O)N[C@H](C(=O)N[C@@H](CCCNC(=N)N)C(=O)N[C@H](C(=O)O)C(C)(C)C)[C@@H](C)O)C(C)(C)C)NC(=O)[C@H](Cc2csc3ccccc23)NC(=O)[C@H](Cc2ccc3ccccc3c2)NC(=O)[C@H](CCCNC(=N)N)NC(=O)[C@H](CCCNC(=N)N)NC(=O)[C@@H](CCCNC(=N)N)NC1=O (Ac-C[dR]RR[2Nal][Bta][Pen][Tle]TR[Tle]-OH; disulfide 1-7)
inhibition (Epithelial cell [4]): inactive

Structure (SMILES): C[C@@H](O)[C@H](NC(=O)[C@@H](NC(=O)[C@@H](NC(=O)[C@H](Cc1csc2ccccc12)NC(=O)[C@H](Cc1ccc2ccccc2c1)NC(=O)[C@H](CCCNC(=N)N)NC(=O)[C@H](CCCNC(=N)N)NC(=O)[C@@H](CCCNC(=N)N)NC(=O)[C@H](CS)NC(=O)COCCOCCNC(=O)c1ccc2c(c1)C(=O)OC21c2ccc(O)cc2Oc2cc(O)ccc21)C(C)(C)S)C(C)(C)C)C(=O)N[C@@H](CCCNC(=N)N)C(=O)N[C@H](C(=O)O)C(C)(C)C
Kd [5]: 330 nM
Kd [6]: 560 nM
Ratio (Homo sapiens [7]): 6.7
Kd [8]: 2820 nM
Ratio (Homo sapiens [9]): 11.4
Kd [10]: 49 nM

Structure (SMILES): CC(C)(CO)c1cc2cc(NC(=O)C3(c4ccc5c(c4)OC(F)(F)O5)CC3)c(F)cc2n1C[C@@H](O)CO
Activity [15]: Active

Now from value to compound, other results behind:

Drug metabolism [1]: Metabolite_Detected
Structure (SMILES): CC(=O)N[C@H]1CSSC(C)(C)[C@@H](C(=O)N[C@H](C(=O)N[C@@H](CCCNC(=N)N)C(=O)N[C@H](C(=O)O)C(C)(C)C)[C@@H](C)O)NC(=O)[C@@H]2CCCCN2C(=O)[C@H](Cc2csc3ccccc23)NC(=O)[C@H](Cc2ccc3ccccc3c2)NC(=O)[C@H](CCCNC(=N)N)NC(=O)[C@H](CCCNC(=N)N)NC(=O)[C@@H](CCCNC(=N)N)NC1=O (Ac-C[dR]RR[2Nal][Bta][Pip][Pen]TR[Tle]-OH; disulfide 1-8)
Activity (NCI-H358): Non-Toxic
conc. at maximal effect (Epithelial cell [2]): 100 nM
inhibition (Epithelial cell [2]): Dose-dependent effect
Activity [3]: Non-Toxic
Activity (HCT-116): Non-Toxic

half-life at 100 µM [11]: > 24 h
Drug uptake [12]: 61%
IC50 [13]: 20 nM
Structure (SMILES): CC(=O)N[C@@H](CS)C(=O)N[C@H](CCCNC(=N)N)C(=O)N[C@@H](CCCNC(=N)N)C(=O)N[C@@H](CCCNC(=N)N)C(=O)N[C@@H](Cc1ccc2ccccc2c1)C(=O)N[C@@H](Cc1csc2ccccc12)C(=O)N1CCCC[C@H]1C(=O)N[C@H](C(=O)N[C@H](C(=O)N[C@@H](CCCNC(=N)N)C(=O)N[C@H](C(=O)O)C(C)(C)C)[C@@H](C)O)C(C)(C)S (Ac-C[dR]RR[2Nal][Bta][Pip][Pen]TR[Tle]-OH)

Drug uptake [14]: 62%
Structure (SMILES): N=C(N)NCCC[C@@H]1NC(=O)[C@H](Cc2ccc3ccccc3c2)NC(=O)[C@@H](Cc2ccccc2)NC(=O)[C@H](CCC(N)=O)NC(=O)[C@@H](CCCNC(=N)N)NC(=O)[C@H](CCCNC(=N)N)NC(=O)[C@@H](CCCNC(=N)N)NC1=O (cyclo([2Nal]R[dR]R[dR]Q[dF]))
